# Results reported in publication PMC4070457 (Drugs in R&D, 2014).
# Experiments:
# [1] = cited from earlier work
# [2] = oral 20 mg/kg, acyl carbon radiolabelled FA; cited from earlier work
# HNSCC = settings: oral dose of 25 mg/kg per day; cited from earlier work
# [3] = Tolerability / toxicity observation during the pharmacokinetic studies; type: in vivo, Sprague-Dawley rats
# Outline: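 Male Sprague-Dawley rats with jugular catheters were watched for toxic signs, including chromodacryorrhea, while on the pharmacokinetic study. Nine rats each received 25 mg/kg IV and 25 mg/kg PO (gavage) in saline, with sampling to 8 h. Separate IV dosing was at 10, 25 and 75 mg/kg. Animals were killed in a CO2 chamber after each study.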
# [4] = Pharmacokinetics of FA after IV and oral; type: in vivo, Sprague-Dawley rats; settings: for clearance: Sprague-Dawley, rat, serum, iv
# [5] = cited from earlier work; remark: listed apart in the source
compound,measurement,setting,value
"CCCCc1ccc(C(=O)O)nc1 [fusaric acid, 5-butlypicolinic acid]",FA excreted unchanged in the urine,[1],< 5%
same,calculated FA concentration at peak radioactivity,[2],42 ± 7.4 µg/mL
same,efficacy toward HNSCC,HNSCC,efficacious
same,"Toxicity (i.e., chromodacyrea)","[3]; 25 mg/kg IV and PO, nine animals",not observed
same,adverse effects,"[3]; IV doses of 10, 25, and 75 mg/kg",no adverse effects observed
same,time until FA serum concentration fell below the lower limit of quantitation (10 µM),"[4]; 25 mg/kg IV or PO, all animals",≤ 4 h
same,Vd (apparent volume of distribution),"[4]; 25 mg/kg oral, average",182 ± 27 mL
same,clearance,"[4]; 10 mg/kg, 10 mg/kg IV",0.783 mL/min
same,clearance,"[4]; 25 mg/kg, 25 mg/kg IV",1.35 mL/min
same,dose at which adverse effects were observed,[5],100 mg/kg
